Assay results collected from several papers.
Each line is one published result; the experiments were not run side by side.
Target: Tyrosine-protein kinase ITK/TSK (ITK, Homo sapiens, UniProt Q08881)
Residues used in one study (Q08881 1-620): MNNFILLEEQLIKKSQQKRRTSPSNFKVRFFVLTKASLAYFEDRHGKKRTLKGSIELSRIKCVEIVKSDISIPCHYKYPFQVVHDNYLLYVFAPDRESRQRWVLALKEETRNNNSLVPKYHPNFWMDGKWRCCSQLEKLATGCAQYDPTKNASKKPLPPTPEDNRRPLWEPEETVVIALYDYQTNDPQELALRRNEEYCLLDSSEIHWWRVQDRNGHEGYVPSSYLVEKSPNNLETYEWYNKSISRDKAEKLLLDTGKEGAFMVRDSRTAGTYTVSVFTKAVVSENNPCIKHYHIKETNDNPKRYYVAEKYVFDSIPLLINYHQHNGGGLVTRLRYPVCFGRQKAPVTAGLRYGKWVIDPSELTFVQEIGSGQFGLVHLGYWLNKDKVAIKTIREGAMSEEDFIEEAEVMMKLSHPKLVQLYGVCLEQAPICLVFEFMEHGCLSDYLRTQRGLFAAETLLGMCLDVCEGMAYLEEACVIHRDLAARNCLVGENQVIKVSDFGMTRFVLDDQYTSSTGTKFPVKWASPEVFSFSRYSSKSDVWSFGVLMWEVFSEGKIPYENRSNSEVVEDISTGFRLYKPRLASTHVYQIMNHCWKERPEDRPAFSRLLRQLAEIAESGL

With `CCN(CC)CCNC(=O)c1c(C)[nH]c(/C=C2\C(=O)Nc3ccc(F)cc32)c1C` the inhibition was 48% (enzyme activity, inhibitor; 0.3 µM).
With `CCCOc1ccc([C@H]2[C@H](C(=O)O)[C@@H](c3ccc4c(c3)OCO4)CN2CC(=O)Nc2c(CC)cccc2CC)cc1` the remaining binding was 96% (cell-free assay, competition with immobilised ligand; 1 µM).
`CC/C(=N\NC(=O)NCc1cccc(O)c1)c1ccc(O)c(C)c1O` has an inhibition of 3.3% (enzyme activity, inhibitor; 0.1 µM).
The remaining binding of `CNCc1ccccc1-c1csc([C@H](C)Nc2nc(C)nc3cc(OC)c(OC)cc23)c1` is reported as 100% (cell-free assay, competition with immobilised ligand; 1 µM).
The remaining binding of `c1cnn2ncc(-c3ccnc(N4CCC45COC5)n3)c2c1` is reported as 100% (binding; 1 µM).
With `CC(C)CC(=O)N1CCc2nc(-c3ccc(Br)cc3)nc(N(C)Cc3ccccc3)c2C1` the remaining binding was 100% (cell-free assay, competition with immobilised ligand; 0.1 µM).
`CNC(=O)c1cc(Oc2ccc(NC(=O)Nc3ccc(Cl)c(C(F)(F)F)c3)cc2)ccn1` gave an inhibition of -10% (enzyme activity, inhibitor; 0.3 µM).
`O=C(Nc1cnn(-c2csc(C(=O)NC3COC3)c2)c1)Nc1c(F)cccc1Cl` gave a remaining activity of 92.8% (enzyme activity, inhibitor; 5 µM).
For `O=C(NC[C@@H]1[C@H]2CN(C(=O)OCc3cc(C(F)(F)F)cc(C(F)(F)F)c3)C[C@@H]12)c1ccc2[nH]nnc2c1`, the remaining binding was 100% (cell-free assay, competition with immobilised ligand; 1 µM).
`O=C1Nc2ccc(Cl)cc2C1=Cc1cc(Cl)c(O)c(Cl)c1` gave a remaining signal of 91.8% (cell-free assay; 0.5 µM).
`COc1cccc(CNC(=O)c2nc3scc(COCc4ccc(C(=O)O)cc4)c3c(=O)[nH]2)c1` gave a remaining binding of 86.8% (cell-free assay, competition with immobilised ligand; 1 µM).
With `Cc1ccc(NC(=O)c2ccc(C)c(C(F)(F)F)c2)cc1C#Cc1nn(C2CCC(O)CC2)c2ncnc(N)c12` (stereo not drawn) the remaining signal was 102% (cell-free assay; 10 µM).
`Cc1cnc(NC2CCOCC2)nc1-n1cnc(C(=O)NC(CN)c2cc(F)cc(Cl)c2)c1` (stereo not drawn) has a remaining activity of 92% (enzyme activity, inhibitor, radiometric; 1 µM).
For `CN1CC(Oc2cnc(C#N)cc2-c2ccn3nc(NC(=O)C4CC4)cc3c2)C1`, the inhibition was 3% (enzyme activity, inhibitor; 1 µM).
For `O=c1cc(-c2cccc3c2Sc2ccccc2S3)oc(N2CCOCC2)c1`, the remaining activity was 96.6% (enzyme activity, inhibitor; 0.5 µM).
With `CN(C)C1CCN(CC#Cc2nn(C3CCCC3)c3nc(NCc4ccccc4)ncc23)C1` (stereo not drawn) the inhibition was 1% (enzyme activity, inhibitor, FRET; 0.1 µM).
For `O=c1c2ccccc2[nH]c(=S)n1CCN1CCC(=C(c2ccc(F)cc2)c2ccc(F)cc2)CC1`, the remaining activity was 97.1% (enzyme activity, inhibitor; 0.5 µM).
For `COc1cc2ncnc(Nc3ccc(Oc4ccccc4)c(C)c3C)c2cc1OC`, the inhibition was 7% (enzyme activity, inhibitor; 1 µM).
The inhibition of `CCCS(=O)(=O)Nc1ccc(F)c(C(=O)c2c[nH]c3ncc(-c4ccc(Cl)cc4)cc23)c1F` is reported as less than 10% (enzyme activity, inhibitor; 1 µM).
`COc1cc2c(Nc3ccc(Br)cc3F)ncnc2cc1OCC1CCN(C)CC1` has a remaining signal of 101% (cell-free assay; 0.5 µM).
For `CS(=O)(=O)N1CCCC(NC(=O)[C@H](CCC2CCCCC2)NC(=O)c2ccc(CNc3ncnc4c3nnn4-c3ccccc3)cc2)C1` (stereo partly drawn), the remaining binding was 100% (cell-free assay, competition with immobilised ligand; 0.1 µM).
`Cc1ccc(C(=O)NCc2ccsc2)cc1C#Cc1cn(C(C)C)c2ncnc(N)c12` has an activity vs control of 97% (enzyme activity, inhibitor; 1 µM).
The remaining activity of `CC(C)(C)c1nc2c(s1)c1nc(N)ncc1c1ccc(NS(=O)(=O)c3c(F)cccc3F)c(F)c12` is reported as 94% (enzyme activity, inhibitor, radiometric; 1 µM).
`Cc1ccc(Nc2nccc(N(C)c3ccc4c(C)n(C)nc4c3)n2)cc1S(N)(=O)=O` has a remaining signal of 115% (cell-free assay; 0.5 µM).
`Cc1nc(C2CCN(C(=O)c3ccc(OC(F)(F)F)cc3N)CC2)c2ncc(N3CCN(C)CC3)cc2n1` has a remaining binding of 89% (cell-free assay, competition with immobilised ligand; 1 µM).
The remaining activity of `CCN(CC)CCNC(=O)c1c(C)[nH]c(/C=C2\C(=O)Nc3ccc(Cl)cc32)c1C` is reported as 30% (enzyme activity, inhibitor; 0.5 µM).
`CO[C@H]1CC[C@H](CNc2ccc(S(=O)(=O)NC(=O)c3ccc(N4CCN(CC5=C(c6ccc(Cl)cc6)CC(C)(C)CC5)CC4)cc3Oc3cnc4[nH]ccc4c3)cc2[N+](=O)[O-])CC1` gave a remaining binding of 87% (cell-free assay, competition with immobilised ligand; 1 µM).
